Results published in ChEMBL document CHEMBL1156567, “Sulindac derivatives that activate the peroxisome proliferator-activated receptor gamma but lack cyclooxygenase inhibition” (J Med Chem, 2008).
Active and inactive are the calls of the source. No cut-off for these calls is given here.

Tests used:
[1] = biological target: T1, Peroxisome proliferator-activated receptor gamma (Homo sapiens, UniProt P37231); test: (§1) Agonist activity at PPARgamma expressed in human HCA7 cells assessed as induction of peroxisome proliferator response element after 12 hrs by luciferase reporter assay; assay type: functional, cell-based
T1 sequence (P37231 whole entry): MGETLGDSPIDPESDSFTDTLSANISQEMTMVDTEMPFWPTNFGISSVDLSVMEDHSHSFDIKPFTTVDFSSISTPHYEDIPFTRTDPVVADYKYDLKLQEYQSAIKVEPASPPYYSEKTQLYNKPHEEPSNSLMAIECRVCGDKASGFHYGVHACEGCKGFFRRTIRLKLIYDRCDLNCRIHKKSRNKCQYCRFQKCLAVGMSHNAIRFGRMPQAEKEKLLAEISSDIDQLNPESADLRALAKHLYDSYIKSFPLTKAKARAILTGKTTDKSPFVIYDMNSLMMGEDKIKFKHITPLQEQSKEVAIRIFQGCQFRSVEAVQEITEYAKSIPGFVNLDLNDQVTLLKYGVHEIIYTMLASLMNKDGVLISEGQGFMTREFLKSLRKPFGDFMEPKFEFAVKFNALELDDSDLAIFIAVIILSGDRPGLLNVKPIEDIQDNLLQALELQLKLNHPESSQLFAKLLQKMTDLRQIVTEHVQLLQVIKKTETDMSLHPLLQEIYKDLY

[2] = biological target: Prostaglandin G/H synthase 1 (Homo sapiens) (UniProt P23219); test: Inhibition of cyclooxygenase 1 upto 4 uM
[3] = biological target: T2, Peroxisome proliferator-activated receptor gamma (Homo sapiens) (UniProt P37231); test: Agonist activity at PPARgamma in human HCA7 cells assessed as induction of aP2 expression after 24 hrs by Western blotting; assay type: functional, cell-based
T2 sequence (whole entry): T1 sequence (P37231 whole entry)
In short: (§2)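 HCA7 cells (DMEM, 10% FBS) treated 0–1 μM for 24 h. Lysates made in Tween 20/protease-inhibitor buffer, sonicated and cleared at 10000g. Protein measured by BCA, 100 μg/lane run on 12.5% SDS-PAGE. Blotted to nitrocellulose, probed for L-FABP, aP2 and β-actin, HRP secondary with ECL detection.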

[4] = biological target: T3, Peroxisome proliferator-activated receptor delta (Homo sapiens) (UniProt Q03181); test: Agonist activity at PPARdelta in human HCA7 cells expressing shRNA assessed as induction of peroxisome proliferator response element at 1 uM after 12 hrs by luciferase reporter assay; assay type: functional, cell-based
T3 sequence (whole entry): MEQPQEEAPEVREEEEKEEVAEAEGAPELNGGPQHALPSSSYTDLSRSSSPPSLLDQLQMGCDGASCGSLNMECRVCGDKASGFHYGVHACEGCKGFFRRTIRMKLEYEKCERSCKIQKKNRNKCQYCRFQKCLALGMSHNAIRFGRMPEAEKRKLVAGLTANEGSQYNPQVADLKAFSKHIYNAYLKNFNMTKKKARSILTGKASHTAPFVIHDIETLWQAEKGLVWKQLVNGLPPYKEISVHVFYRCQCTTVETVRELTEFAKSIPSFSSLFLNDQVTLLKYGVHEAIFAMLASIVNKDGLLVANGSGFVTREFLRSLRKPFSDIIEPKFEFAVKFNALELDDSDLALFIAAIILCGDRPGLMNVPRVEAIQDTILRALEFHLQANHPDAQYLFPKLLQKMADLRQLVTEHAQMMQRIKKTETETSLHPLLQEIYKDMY
In short: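 Stable HCA7 lines made by nucleofection with control shRNA or shRNAs to PPARγ, α or δ, then puromycin-selected; silencing checked by immunoblot. Cells transfected with 1.8 μg PPRE-luciferase plus 0.2 μg pSVβgal (Lipofectamine 2000). Medium change after 6 h, growth medium for 16 h, then 1 μM compound serum-free for 12 h. Luciferase normalized to β-galactosidase; n = 6.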

[5] = biological target: T2, Peroxisome proliferator-activated receptor gamma (Homo sapiens); test: Agonist activity at PPARgamma in human HCA7 cells assessed as induction of L-FABP expression after 24 hrs by Western blotting; assay type: functional, cell-based; in short: as §2
[6] = biological target: T2, Peroxisome proliferator-activated receptor gamma (Homo sapiens); test: Agonist activity at PPARgamma in human HCA7 cells assessed as induction of aP2 expression after 24 hrs by Western blotting in presence of GW-9662; assay type: functional, cell-based
In short: (§3)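 HCA7 cells given vehicle, the agonist, the antagonist alone, or both together for 24 h. Lysate protein 100 μg/lane on 12.5% SDS-PAGE, transferred to nitrocellulose. Immunoblot probed for L-FABP, aP2 and β-actin with ECL detection.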

[7] = test system: 3T3-L1; test: Induction of triglyceride accumulation in mouse 3T3L1 cells at 1 uM after 48 hrs; assay type: functional, cell-based
In short: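 Mouse 3T3-L1 cells in DMEM with 10% calf serum, grown to 60% confluence. Differentiation started with 0.1% IBMX plus 1.0% dexamethasone for 48 h. Then 2 days in growth medium with 10 μg/mL human insulin plus compound, then fresh growth medium for 48 h. Lipid droplets stained with Oil Red O and imaged at 200×.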

[8] = biological target: T2, Peroxisome proliferator-activated receptor gamma (Homo sapiens); test: Agonist activity at PPARgamma in human HCA7 cells assessed as induction of L-FABP expression after 24 hrs by Western blotting in presence of GW-9662; assay type: functional, cell-based; in short: as §3
[9] = biological target: T2, Peroxisome proliferator-activated receptor gamma (Homo sapiens); test: as §1; assay type: functional, cell-based
[10] = biological target: T2, Peroxisome proliferator-activated receptor gamma (Homo sapiens); test: Stimulation of PPARgamma binding to P32-labeled peroxisome proliferator response element in human HCA7 cells nuclear extracts after 30 mins by electrophoretic mobility shift assay; assay type: cell-based
In short: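 HCA7 cells treated with vehicle or 0.1–1 μM for 30 min, then nuclear extracts prepared. 5 μg nuclear protein preincubated 10 min at 25 °C in HEPES pH 7.9, glycerol, BSA, poly(dI·dC). 32P-labeled PPRE oligonucleotide added for 20 min at 25 °C. Specificity checked by 100-fold unlabeled or mutant competitor and PPARγ antibody supershift. Run on 4% native PAGE, read by autoradiography.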

[11] = biological target: T2, Peroxisome proliferator-activated receptor gamma (Homo sapiens); test: Displacement of [3H]troglitazone from human PPARgamma ligand binding domain expressed in Escherichia coli by scintillation proximity assay
In short: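 His-tagged human PPARγ-LBD from E. coli, biotinylated and bound to streptavidin SPA beads. Competition against 50 nM 3H-troglitazone with rising unlabeled compound. Buffer 50 mM HEPES pH 7, 50 mM KCl, 5 mM CHAPS, BSA, no dithiothreitol.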

[12] = biological target: T2, Peroxisome proliferator-activated receptor gamma (Homo sapiens); test: Agonist activity at PPARgamma in human HCA7 cells expressing shRNA assessed as induction of peroxisome proliferator response element at 1 uM after 12 hrs by luciferase reporter assay; assay type: functional, cell-based
In short: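 HCA7 lines stably carrying control or PPARγ/α/δ shRNA (nucleofection, puromycin selection). Cells at 40% confluence co-transfected with 1.8 μg PPRE-luciferase and 0.2 μg pSVβgal using Lipofectamine 2000. After 6 h, growth medium for 16 h, then 12 h compound in serum-free medium. Luciferase normalized to β-galactosidase; means, SD, n = 6; Student's t test.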

[13] = biological target: T3, Peroxisome proliferator-activated receptor delta (Homo sapiens); test: Agonist activity at PPARdelta in human HCA7 cells assessed as induction of peroxisome proliferator response element at 1 uM after 12 hrs by luciferase reporter assay; assay type: functional, cell-based
In short: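 HCA7 human colon cancer cells (which express PPARα, δ and γ) grown in DMEM with 10% FBS to 40% confluence. Transfected with 1.8 μg PPRE-luciferase plus 0.2 μg pSVβgal using Lipofectamine 2000. After 6 h, growth medium for 16 h, then compound in serum-free medium for 12 h. Luciferase normalized to β-galactosidase; n = 6.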

Chain of Prostaglandin G/H synthase 1 (Homo sapiens) (P23219 whole entry): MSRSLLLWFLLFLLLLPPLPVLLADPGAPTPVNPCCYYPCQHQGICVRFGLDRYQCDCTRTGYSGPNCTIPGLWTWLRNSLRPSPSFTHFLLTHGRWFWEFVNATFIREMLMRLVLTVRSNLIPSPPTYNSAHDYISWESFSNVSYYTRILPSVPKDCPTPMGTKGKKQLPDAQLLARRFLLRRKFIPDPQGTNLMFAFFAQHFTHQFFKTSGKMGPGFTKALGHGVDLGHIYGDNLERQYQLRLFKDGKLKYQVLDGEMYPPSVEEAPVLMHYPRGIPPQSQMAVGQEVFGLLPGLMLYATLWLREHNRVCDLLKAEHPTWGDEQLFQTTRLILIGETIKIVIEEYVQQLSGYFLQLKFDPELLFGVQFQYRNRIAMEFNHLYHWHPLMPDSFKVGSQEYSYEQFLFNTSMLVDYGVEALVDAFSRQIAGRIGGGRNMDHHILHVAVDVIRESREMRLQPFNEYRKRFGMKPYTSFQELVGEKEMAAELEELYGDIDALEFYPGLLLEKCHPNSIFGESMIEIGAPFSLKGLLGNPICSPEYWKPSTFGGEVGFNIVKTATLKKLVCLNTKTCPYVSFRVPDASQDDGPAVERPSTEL

Row | Compound | EC50 [1] [nM] | Activity [2] | also measured
1 | O=C(O)CC1=CCc2ccc(F)cc21 | > 10000 | inactive | 
2 | CS(=O)(=O)c1ccc(/C=C2\C=C(CC(=O)O)c3cc(F)ccc32)cc1 | > 10000 | inactive | 
3 | O=C(O)CC1=C/C(=C\c2ccc(Br)cc2)c2ccc(F)cc21 | 1100 | inactive | 
4 | O=C(O)CC1=C/C(=C\c2ccc3ccccc3c2)c2ccc(F)cc21 | 1200 | inactive | 
5 | C#Cc1ccc(/C=C2\C=C(CC(=O)O)c3cc(F)ccc32)cc1 | 1100 | inactive | 
6 | C[S+]([O-])c1ccc(/C=C2\C=C(CC(=O)O)c3cc(F)ccc32)cc1 (stereo unspecified) | > 10000 | inactive | 
7 | Cc1ccc(/C=C2\C=C(CC(=O)O)c3cc(F)ccc32)cc1 | 2400 | inactive | 
8 | [N-]=[N+]=NCc1ccc(/C=C2\C=C(CC(=O)O)c3cc(F)ccc32)cc1 | 900 | inactive | 
9 | O=C(O)CC1=C/C(=C\c2ccc(-c3ccc(F)cc3F)cc2)c2ccc(F)cc21 | 100 | inactive | 
10 | O=C(O)CC1=C/C(=C\c2ccc(SC(F)(F)F)cc2)c2ccc(F)cc21 | 200 | inactive | 
11 | O=C(O)CC1=C/C(=C\c2ccc(-c3ccccc3)cc2)c2ccc(F)cc21 | 100 | inactive | 
12 | O=C(O)CC1=C/C(=C\c2ccccc2)c2ccc(F)cc21 | 1700 | inactive | 
13 | O=C(O)CC1=C/C(=C\c2cccc3cccnc23)c2ccc(F)cc21 | 1500 | inactive | 
14 | CC(C)(C)Oc1ccc(/C=C2\C=C(CC(=O)O)c3cc(F)ccc32)cc1 | 1900 | inactive | 
15 | CSc1ccc(/C=C2\C=C(CC(=O)O)c3cc(F)ccc32)cc1 | 700 | inactive | 
16 | O=C(O)CC1=C/C(=C\c2cccc3ccccc23)c2ccc(F)cc21 | 100 | inactive | Activity [3]: Active; Activity [4]: inactive; Activity [5]: Active; Activity [6]: inactive; Activity [7]: Active; Activity [8]: inactive; Activity [9]: Dose-dependent effect; Activity [10]: Active; Activity [11]: Active; Activity [12]: inactive; Activity [13]: Active
17 | O=C(O)CC1=C/C(=C\c2ccc(F)c3ccccc23)c2ccc(F)cc21 | 100 | inactive | 
18 | COc1ccc(/C=C2\C=C(CC(=O)O)c3cc(F)ccc32)cc1 | 1300 | inactive | 
19 | O=C(O)CC1=C/C(=C\c2ccc(C(=O)O)cc2)c2ccc(F)cc21 | > 10000 | inactive | 
20 | O=C(O)CC1=C/C(=C\c2ccc(C(F)(F)F)cc2)c2ccc(F)cc21 | 2500 | inactive | 
21 | CSc1ccc(/C=C2/C(C)=C(CC(=O)O)c3cc(F)ccc32)cc1 |  | inactive | 
22 | CSc1ccc(-c2ccc(/C=C3\C=C(CC(=O)O)c4cc(F)ccc43)cc2)cc1 | 1500 | inactive | 
23 | O=C(O)CC1=C/C(=C\c2ccc3nccnc3c2)c2ccc(F)cc21 | > 10000 | inactive | 
